Bioassay records: PubChem BioAssay, The Scripps Research Institute Molecular Screening Center
zfTRPN1 agonist: activates the zebrafish TRPN1 channel | HEK293 zebrafish TRPN1-YFP, Fluo-8 calcium fluorescence; 100% = response to 87 µM carbachol | activation, % at 3 µM | hit rate 0.18% among 220,000 | AID 1424;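 active = activation above its plate's cutoff, the mean activation of test wells on that plate plus 3 SD, cut at about 19% in these data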
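System: zebrafish TRPN1-YFP in HEK293 cells / Dosing: 3 µM single point / Timing: dye loading 1 h at 37 °C, then 30 min room temperature / Signal: Fluo-8 calcium fluorescence, excitation 470-495 nm, emission 515-575 nm / Read-out basis: percent activation from peak over basal fluorescence ratio, control-normalized / Control set: high carbachol 87 µM, low DMSO alone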
GPR7 antag: human neuropeptides B/W receptor 1 antagonism; P48145; AID 1861; GPR7-expressing cells, fluorescence antagonist assay; inhibition, % at 4.4 µM; hit rate 1.1% among 290,000; in the data active = inhibition above about 16%, passing the limit was not always enough;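 also: cells stimulated with the agonist NPW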
Target sequence (P48145 whole entry, looked up): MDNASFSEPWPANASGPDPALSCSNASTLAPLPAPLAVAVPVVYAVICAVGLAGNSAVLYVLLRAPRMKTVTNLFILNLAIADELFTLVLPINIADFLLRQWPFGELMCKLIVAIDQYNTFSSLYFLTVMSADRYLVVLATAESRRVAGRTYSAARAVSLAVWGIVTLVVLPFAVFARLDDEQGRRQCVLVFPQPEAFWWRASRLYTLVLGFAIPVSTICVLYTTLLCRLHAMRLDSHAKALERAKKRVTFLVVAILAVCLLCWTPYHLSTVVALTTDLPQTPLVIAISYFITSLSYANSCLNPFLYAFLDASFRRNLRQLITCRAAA
OX1R antag-1: OX1R (human) antagonism; O43613; OX1R-expressing cells, FRET antagonist read-out; inhibition, % at 6.6 µM; hit rate 1.8% among 330,000; AID 485270; in the data active = inhibition mostly above about 38%, no sharp cut-off; inactive = mostly below about 40%
Target sequence (O43613 whole entry, looked up): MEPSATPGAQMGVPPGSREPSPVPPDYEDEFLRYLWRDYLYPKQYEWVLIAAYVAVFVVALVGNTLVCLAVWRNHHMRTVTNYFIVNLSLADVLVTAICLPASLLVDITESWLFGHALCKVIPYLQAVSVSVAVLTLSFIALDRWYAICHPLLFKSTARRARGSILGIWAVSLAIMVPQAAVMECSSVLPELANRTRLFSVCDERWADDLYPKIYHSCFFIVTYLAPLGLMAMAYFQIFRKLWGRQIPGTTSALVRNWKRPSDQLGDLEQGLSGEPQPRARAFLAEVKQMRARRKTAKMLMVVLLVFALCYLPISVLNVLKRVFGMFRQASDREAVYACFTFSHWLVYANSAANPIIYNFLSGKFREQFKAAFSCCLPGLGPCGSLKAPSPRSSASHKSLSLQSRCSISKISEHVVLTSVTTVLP
TRPML3 agonist: agonists of human TRPML3 channel; Q8TDD5; HEK293 TRPML3-YFP, Fluo-8 calcium fluorescence; 100% = the carbachol control signal; activation, % at 3 µM; hit rate 0.29% among 220,000; AID 1448;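 active = activation above its plate's cutoff, the mean activation of the plate's test wells plus 3 SD, cut at about 12% in these data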
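system = HEK293 cells stably carrying human TRPML3-YFP | doses = one concentration, 3 µM nominal, 0.3% DMSO | timing = dye loading 1 h 37 °C then 30 min ambient, 125 s read | detection = Fluo-8 calcium dye fluorescence, ex 470-495, em 515-575 nm | benchmarks = high control carbachol 87 µM, low control DMSO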
OX1R antag-2: antagonists of human orexin 1 receptor; O43613; hit rate 0.43% among 330,000; CHO/OX1R cells, Fluo-8 calcium fluorescence, orexin A; inhibition, % at 5 µM;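 active = inhibition above its plate's threshold, mean inhibition of all tested compounds on the plate plus 3 SD, cut at about 37% in these data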
CHO parental Ca: counter-screen: ATP calcium response change in parental CHO cells. hit rate 0.63% among 330,000. parental CHO-K1, ATP-induced calcium, Fluo-8 fluorescence. inhibition, % at 5.6 µM. AID 463079;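 active = inhibition above that plate's mean sample inhibition plus 3 SD, cut at about 26% in these data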
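Measured by: calcium-sensitive Fluo-8 fluorescence / Test system: CHO parental line / Controls: ATP-challenged DMSO wells low, unchallenged DMSO wells high / Measure: % inhibition / Compound: single nominal dose of 5.6 µM per compound / Replicates: single well per compound, no replicates / Reagent: ATP as calcium-mobilizing challenge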
OX1R Fluo8 conf: confirmation of human orexin 1 receptor antagonists; AID 492963; inhibition, % at 5 µM; shares compounds with OX1R antag-2; hit rate 38% among 1,100; CHO/OX1R cells, orexin A calcium Fluo-8 fluorescence; in the data active = inhibition above about 29%
CHO Ca counter: signal in parental CHO cells, OX1R antagonist counter-screen; shares compounds with OX1R antag-2; parental CHO-K1, ATP-induced calcium, Fluo-8 fluorescence; inhibition, % at 5.6 µM; hit rate 9.3% among 1,100;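 active = inhibition above a per-plate limit, the mean inhibition of that plate's test compounds plus 3 SD, cut at about 25% in these data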
OX1R HTRF confirm: confirmation of human orexin 1 receptor antagonists, HTRF format; shares compounds with OX1R antag-1; OX1R-expressing cells, HTRF antagonist assay; inhibition, % at 6.6 µM; hit rate 49% among 1,800; AID 492964; in the data active = inhibition above about 55%;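 also: CHO cells expressing OX1R stimulated with orexin A at about EC80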
CHO-K1 HTRF cnt: counter-screen: parental CHO-K1 HTRF response | shares compounds with OX1R antag-1 | parental CHO-K1 cells, HTRF counterscreen | inhibition, % at 6.6 µM | hit rate 48% among 1,800 | AID 493232; in the data active = inhibition above about 17%
A number is an active result; n = inactive; x = no result shown. Compounds with a hit are over-represented: about 3.2% of the library has one in this group of screens.

SMILES	zfTRPN1 agonist	GPR7 antag	OX1R antag-1	TRPML3 agonist	OX1R antag-2	CHO parental Ca	OX1R Fluo8 conf	CHO Ca counter	OX1R HTRF confirm	CHO-K1 HTRF cnt
Cc1cc(NC(=O)CCC(=O)N(Cc2cccs2)C(C(=O)NC2CCCC2)c2ccccc2)no1 (stereo unspecified)	n	n	92.0	n	51.3	n	43.9	n	93.2	n
COc1cc(C(=O)OCC(=O)N2c3ccccc3NC(=O)C2(C)C)ccc1OCC(C)C	x	x	56.0	x	n	n	n	n	56.2	n
C=CCSC1=C(C#N)C(c2ccccc2Cl)C(C(=O)c2cccs2)C(O)(C(F)(F)F)N1 (stereo unspecified)	n	n	103.6	n	41.8	n	79.0	n	88.7	n
COC(=O)c1sc(NC(=O)c2cc3c(s2)CCCC3)nc1C	n	n	89.3	n	58.0	n	n	n	98.4	n
COc1ccc(NC(=O)CN(C)C(=O)CCCc2nc3ccccc3s2)cc1	x	x	n	x	n	n	x	x	x	x
CCN(c1ccccc1)S(=O)(=O)c1ccc(Cl)c(NC(=O)CNC(C)c2ccccc2)c1 (stereo unspecified)	x	x	28.1	x	50.1	n	n	37.4	n	n
COCCNc1oc(/C=C/c2ccccc2OC)nc1S(=O)(=O)c1ccccc1	x	n	n	x	n	n	x	x	x	x
O=C(CC1C(=O)NCCN1Cc1ccc(F)cc1)NCCCn1cccn1 (stereo unspecified)	n	n	n	n	n	n	x	x	x	x
CN(C)C(=O)c1nnsc1Sc1ccc(Cl)cc1	n	n	n	n	n	n	x	x	x	x
Cc1ccccc1NC(=O)C1CCCN1S(=O)(=O)c1ccccc1C(F)(F)F (stereo unspecified)	x	x	81.3	x	65.9	n	55.1	n	94.3	n
COCCN=c1scc(-c2cc(OC)ccc2OC)n1/N=C/c1c[nH]c2ccccc12	n	n	n	n	n	n	35	n	x	x
CCOC(=O)C1CCCN(c2oc(-c3ccc(OC)cc3)nc2C#N)C1 (stereo unspecified)	n	n	n	n	n	n	x	x	x	x
COc1cc(CN2CCCC(N3CCN(c4ccc(F)cc4)CC3)C2)ccc1F (stereo unspecified)	x	n	n	x	n	n	x	x	x	x
Nc1ccc(N2CCCCC2)c(S(=O)(=O)Nc2ccccc2Cl)c1	n	n	n	n	n	n	x	x	x	x
CN(Cc1c(C(=O)N/N=C/c2cccc(O)c2)nnn1-c1nonc1N)c1ccccc1	x	n	87.3	x	84.1	n	70.7	n	88.4	n
COC(=O)CSc1nnc(-c2ccc(S(=O)(=O)NCc3ccccc3Cl)cc2)o1	n	n	n	n	n	n	32.9	n	x	x
CCOc1ccc(C2C(C#N)=C(N)N(N(C)C)C3=C2C(=O)CC(C)(C)C3)cc1 (stereo unspecified)	x	n	n	x	n	n	x	x	x	x
COc1ccc(C(=O)/C(C#N)=N/Nc2ccc([N+](=O)[O-])cc2)cc1	n	n	n	n	n	n	n	55	x	x
CCn1c(=O)c(C(=O)NNC(=O)c2ccc(Cl)cc2Cl)c(O)c2ccccc21	x	n	n	x	n	n	x	x	x	x
CC1Cc2ccccc2N1C(=O)c1ccc(N2CCCC2)c([N+](=O)[O-])c1 (stereo unspecified)	n	n	n	n	n	n	x	x	x	x
COc1ccc([N+](=O)[O-])cc1N(CC(=O)NC(C(C)C)C(C)C)S(C)(=O)=O	n	n	n	n	n	n	x	x	x	x
CCN(CC)c1ccc(/C=N/NC(=O)c2ccco2)c(O)c1	n	n	68.2	n	36.1	n	72.8	n	87.9	n
CCc1nnc(NS(=O)(=O)c2ccc(NS(=O)(=O)c3ccc(NC(C)=O)cc3)cc2)s1	n	n	x	n	x	x	x	x	x	x
C/C(=N\NC(=O)c1nnn(-c2nonc2N)c1CN(C)c1ccccc1)c1cccs1	x	n	53.3	x	n	n	n	n	79.3	n
N#CCc1nn2c(-c3ccccc3)ccnc2c1C#N	x	n	n	x	n	n	x	x	x	x
SMILES	zfTRPN1 agonist	GPR7 antag	OX1R antag-1	TRPML3 agonist	OX1R antag-2	CHO parental Ca	OX1R Fluo8 conf	CHO Ca counter	OX1R HTRF confirm	CHO-K1 HTRF cnt
COc1ccccc1N(CC(=O)NCCSCc1cccc(C)c1)S(=O)(=O)c1ccccc1	x	n	69.6	x	n	n	41.5	n	77.7	n
CC(C)(C)OC(=O)C[C@@H]1C/C=C\C[C@H](CC(=O)NCCO)C(=O)NC[C@H](c2ccccc2)OC1=O	x	x	n	x	n	n	x	x	x	x
O=C(c1cnn2c(C(F)F)cc(-c3ccccc3)nc12)N1CCCCC1c1cccnc1 (stereo unspecified)	n	n	n	n	n	n	x	x	x	x
Cc1sc(NC(=O)Cn2[nH]c(=O)c3ccccc3c2=O)nc1-c1ccccc1	n	n	74.4	n	38.6	n	42.6	n	75.9	n
CCC(C)[C@H](NC(=O)[C@@H]1Cc2c([nH]c3ccccc23)C2c3ccccc3C(=O)N21)C(=O)NCC1CCCO1 (stereo partly specified)	x	n	n	x	n	n	x	x	x	x
COc1cccc(NC(=O)c2cc3ccccc3cc2OC)c1	x	n	n	x	n	n	x	x	x	x
O=C(Cc1ccccc1)n1nc(-c2ccco2)nc1SCc1ccccc1	n	n	n	n	40	n	n	n	x	x
CCSC1=C(C#N)C(c2ccccc2Cl)C(C(=O)c2cccs2)C(O)(C(F)(F)F)N1 (stereo unspecified)	n	n	95.2	n	94.5	n	77.2	n	89.0	n
CCCOc1ccccc1OCC(=O)N1CCN(S(=O)(=O)c2ccc(Cl)cc2)CC1	x	x	n	x	n	n	x	x	x	x
CC1(C)CC(=O)C=C(c2cccc(O)c2)C1=O	x	x	n	x	n	n	x	x	x	x
C/C(=N\Nc1cccc([N+](=O)[O-])c1)c1ccccc1O	n	n	76.4	n	n	n	n	n	n	n
CC1CCC2(CC1)NC(=O)N(CC(=O)c1ccc[nH]1)C2=O (stereo unspecified)	n	n	n	n	n	n	x	x	x	x
C=CCNc1oc(-c2cccc3ccccc23)nc1C#N	n	n	68.6	n	42.9	n	n	n	54.7	n
CCN(CC)S(=O)(=O)c1cc(NC(=O)Cc2n[nH]c(=O)c3ccccc23)ccc1C	n	n	n	n	n	n	x	x	x	x
O=C(N/N=C/c1ccco1)C1CCCC1	x	n	n	x	n	n	x	x	x	x
COc1ccccc1CCC(=O)OCC(=O)c1c(N)n(CC(C)C)c(=O)n(C)c1=O	x	x	49.1	x	n	n	39.8	n	n	n
COc1ccc(-c2csc(NC(=O)c3cc(C)oc3C)n2)cc1OC	x	n	64.2	x	n	n	n	n	69.3	n
O=C(CCn1c(=O)oc2ccccc21)NCc1ccco1	x	n	n	x	n	n	x	x	x	x
COc1cccc(NC(=S)N(Cc2ccc(Cl)cc2)Cc2ccc(C(=O)O)cc2)c1	n	n	n	n	n	n	x	x	x	x
